Source: ChEMBL document CHEMBL4842338, “System-oriented optimization of multi-target 2,6-diaminopurine derivatives: Easily accessible broad-spectrum antivirals active against flaviviruses, influenza virus and SARS-CoV-2” (Eur J Med Chem, 2021)
Activity calls are given as the source filed them. The rule behind the calls is not given here.

Tests used:
[1] = test system: Zika virus; assay: Antiviral activity against Zika virus H/PF/2013 infected in pre-seeded Huh-7 cells assessed as inhibition of viral replication incubated for 72 hrs by immunodetection based secondary yield reduction assay; assay type: functional, organism-based; conditions: H/PF/2013, Huh-7, 72 h
[2] = test system: MDCK; assay: Cytotoxicity against MDCK cells assessed as reduction in cell viability measured after 24 hrs by MTT assay; assay type: cell-based, Canis lupus familiaris; conditions: dog, mdck, 24 h
[3] = test system: Influenza A virus; assay: Antiviral activity against Influenza A Puerto Rico/8/34/H1N1 infected in human A549 cells assessed as inhibition of hemagglutinin expression at 20 uM treated immediately after infection for 2 to 6 hrs followed by maintaining cells in fresh medium without compound for 24 hrs followed by infecting monolayer MDCK cells with supernatant for 24 hrs by time-of-addition assay; assay type: functional, organism-based; conditions: A/Puerto Rico/8/1934(H1N1), time 2-6 hrs
In short: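 A549 cells infected with PR8 H1N1 received 20 μM compound immediately after adsorption for 2, 4 or 6 h, then fresh medium to 24 h; supernatants infected fresh MDCK for 24 h; anti-HA in-cell western; RFU % vs untreated infected; 4 replicates from two experiments.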

[4] = test system: Influenza A virus; assay: Antiviral activity against Influenza A virus (A/parrot/Ulster/73(H7N1)) infected in human A549 cells assessed as reduction in viral protein expression at 20 uM pretreated for 2 hrs followed by staining with anti-Flu antibody observed at 24 hrs post infection by In-cell western assay; assay type: functional, organism-based
[5] = test system: SARS-CoV-2; assay: Antiviral activity against SARS-COV 2 infected in human Calu-3 cells assessed as inhibition of viral replication at MOI of 0.01 followed by removal of test compound after cell virus adsorption incubated for 72 hrs by ENTRY-DYRA method; assay type: functional, organism-based; conditions: Severe acute respiratory syndrome coronavirus 2, Calu-3, 72 h

Which results are given for FC(F)(F)c1cccc(Nc2nc(NCCOc3ccccc3)nc3[nH]cnc23)c1?
IC50 [1]: 1100 nM; CC50 [2]: 77000 nM; Activity [3]: Active; Activity [4]: Active; IC50 [5]: 1900 nM
